Test results as given in ChEMBL document CHEMBL1131628 (J Med Chem, 1998).
One block for each compound: values may come before it.

Legend:
Endothelin-1 receptor [1] = molecular target: T1, Endothelin-1 receptor (Rattus norvegicus, UniProt P26684); assay: Binding affinity for endothelin A receptor by measuring its ability to displace [125I]ET1 from prolactin secreting rat pituitary cells(MMQ); format: cell-based, Pituitary gland cell
T1 sequence (P26684 whole entry): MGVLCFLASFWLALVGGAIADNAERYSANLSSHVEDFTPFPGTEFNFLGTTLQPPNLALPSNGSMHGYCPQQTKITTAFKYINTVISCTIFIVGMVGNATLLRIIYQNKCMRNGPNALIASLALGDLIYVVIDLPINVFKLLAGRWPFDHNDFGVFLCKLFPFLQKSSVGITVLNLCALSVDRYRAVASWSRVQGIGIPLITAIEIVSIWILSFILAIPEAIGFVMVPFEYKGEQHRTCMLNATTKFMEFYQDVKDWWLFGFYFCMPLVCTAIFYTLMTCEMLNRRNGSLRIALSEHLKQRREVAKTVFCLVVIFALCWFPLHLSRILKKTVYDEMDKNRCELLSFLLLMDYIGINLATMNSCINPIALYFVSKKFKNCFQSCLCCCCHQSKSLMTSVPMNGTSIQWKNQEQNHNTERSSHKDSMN

[2] = Pharmacokinetic profile AUC was evaluated in rats; format: ADME, organism-based; design: concentration or dose not given beside the values; conditions: rat, in vivo
Summary of the method: (§1)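 Male Sprague-Dawley rats, n = 4 per group, 10 mg/kg iv (jugular slow bolus) or oral gavage, 10 mg/mL in ethanol–propylene glycol–D5W (20:30:50) with 1 equiv NaOH. Tail-vein plasma taken 0.1 (iv only) to 12 h, assayed by HPLC after extraction. AUC by trapezoidal rule extrapolated to infinity; T1/2 from terminal rate constant; F as oral/iv AUC.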

[3] = Pharmacokinetic profile-half life was evaluated in rats upon intravenous administration; format: ADME, organism-based; conditions: rat, in vivo; summary of the method: as §1
[4] = molecular target: T2, Endothelin receptor type B (Homo sapiens, UniProt P24530); assay: Tested for binding affinity for human Endothelin B receptor by measuring its ability to displace [125I]ET-3 from chinese hamster ovary cells(CHO); format: cell-based
T2 sequence (P24530 whole entry): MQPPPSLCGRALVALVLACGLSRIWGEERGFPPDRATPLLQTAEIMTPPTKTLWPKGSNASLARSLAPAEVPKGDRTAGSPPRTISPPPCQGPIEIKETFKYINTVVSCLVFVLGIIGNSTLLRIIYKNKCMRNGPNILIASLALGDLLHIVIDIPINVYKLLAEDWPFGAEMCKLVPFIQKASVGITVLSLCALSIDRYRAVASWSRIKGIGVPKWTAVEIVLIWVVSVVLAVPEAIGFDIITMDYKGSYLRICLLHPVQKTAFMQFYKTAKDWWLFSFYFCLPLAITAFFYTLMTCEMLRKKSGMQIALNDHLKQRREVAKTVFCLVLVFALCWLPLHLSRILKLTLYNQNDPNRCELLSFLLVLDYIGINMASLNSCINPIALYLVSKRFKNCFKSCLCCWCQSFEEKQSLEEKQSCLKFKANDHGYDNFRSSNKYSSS

[5] = Pharmacokinetic profile Cmax was evaluated in rats; format: ADME, organism-based; conditions: rat, in vivo; summary of the method: as §1
Endothelin-1 receptor [6] = molecular target: T3, Endothelin-1 receptor (Homo sapiens, UniProt P25101); assay: Tested for binding affinity for human Endothelin A receptor by measuring its ability to displace [125I]ET1 from chinese hamster ovary cells(CHO); format: cell-based
T3 sequence (P25101 whole entry): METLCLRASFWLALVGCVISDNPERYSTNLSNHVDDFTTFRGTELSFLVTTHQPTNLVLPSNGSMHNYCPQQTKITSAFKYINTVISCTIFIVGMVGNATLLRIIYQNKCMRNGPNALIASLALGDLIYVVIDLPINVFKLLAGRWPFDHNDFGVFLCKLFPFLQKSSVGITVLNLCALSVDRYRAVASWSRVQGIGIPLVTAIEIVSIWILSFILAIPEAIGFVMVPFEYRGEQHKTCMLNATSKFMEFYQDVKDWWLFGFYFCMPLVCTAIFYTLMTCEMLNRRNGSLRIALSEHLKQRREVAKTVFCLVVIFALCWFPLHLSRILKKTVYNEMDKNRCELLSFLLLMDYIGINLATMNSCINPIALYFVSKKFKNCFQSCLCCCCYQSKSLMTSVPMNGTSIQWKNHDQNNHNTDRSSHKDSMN

[7] = Bioavailability in rat; format: ADME, organism-based; conditions: in vivo; summary of the method: as §1
[8] = Pharmacokinetic profile-half life was evaluated in rats upon oral administration; format: ADME, organism-based; conditions: rat, in vivo; summary of the method: as §1
[9] = molecular target: T2, Endothelin receptor type B; assay: Tested for binding affinity for human Endothelin B receptor by measuring its ability to displace [125I]-ET-3 from chinese hamster ovary cells(CHO); format: cell-based

Compound: CCCCN(CCCC)C(=O)CN1C[C@H](c2ccc3c(c2)OCO3)[C@@H](C(=O)O)[C@@H]1CCC1OC(C)C(C)O1 (stereo partly specified)
IC50 (Endothelin-1 receptor [1]): 13 nM

Compound: CCCCN(CCCC)C(=O)CN1C[C@H](c2ccc3c(c2)OCO3)[C@@H](C(=O)O)[C@@H]1CC(CCC)CCC
IC50 (Endothelin-1 receptor [1]): 6 nM

Compound: Cc1noc(NS(=O)(=O)c2cccc3c(N(C)C)cccc23)c1C [BMS-182874]
Ki [9]: > 50000 nM

Compound: COc1ccc(C(=O)/C(Cc2cc(OC)c(OC)c(OC)c2)=C(\C(=O)[O-])c2ccc3c(c2)OCO3)cc1.[Na+] [PD-156707 SODIUM]
half-life [3]: 1 h
bioavailability [7]: 41%
Ki [9]: 139 nM

Compound: C/C=C\C(C)(C)C[C@H]1[C@H](C(=O)O)[C@@H](c2ccc3c(c2)OCO3)CN1CC(=O)N(CCCC)CCCC
AUC [2]: 2620 ng·h/mL
half-life [3]: 1.6 h
IC50 [4]: 92700 nM
half-life [8]: 3.58 h
Cmax [5]: 1490 ng/mL
IC50 (Endothelin-1 receptor [6]): 1 nM
bioavailability [7]: 32.2%

Compound: C=C(C)CCC[C@H]1[C@H](C(=O)O)[C@@H](c2ccc3c(c2)OCO3)CN1CC(=O)N(CCCC)CCCC
IC50 (Endothelin-1 receptor [1]): 5.2 nM

Compound: CCCCN(CCCC)C(=O)CN1C[C@H](c2ccc3c(c2)OCO3)[C@@H](C(=O)O)[C@@H]1CCN1C(=O)CCC1=O
IC50 (Endothelin-1 receptor [1]): 5 nM

Compound: CCCOc1ccc2c(c1)[C@@H](c1ccc(OC)cc1OCCO)[C@H](C(=O)O)[C@H]2c1ccc2c(c1)OCO2
half-life [3]: 3.3 h
bioavailability [7]: 66%

Compound: CCCCN(CCCC)C(=O)CN1C[C@H](c2ccc3c(c2)OCO3)[C@@H](C(=O)O)[C@@H]1CCC1OCCCO1
IC50 (Endothelin-1 receptor [1]): 3.3 nM

Compound: CCCCN(CCCC)C(=O)CN1C[C@H](c2ccc3c(c2)OCO3)[C@@H](C(=O)O)[C@@H]1CCC1CCCO1 (stereo partly specified)
IC50 (Endothelin-1 receptor [1]): 12 nM

Compound: CCCCN(CCCC)C(=O)CN1C[C@H](c2ccc3c(c2)OCO3)[C@@H](C(=O)O)[C@@H]1CCC(C)CC (stereo partly specified)
IC50 (Endothelin-1 receptor [1]): 16 nM

Compound: CCCCN(CCCC)C(=O)CN1C[C@H](c2ccc3c(c2)OCO3)[C@@H](C(=O)O)[C@@H]1CCC1CCOCC1
IC50 (Endothelin-1 receptor [1]): 10 nM

Continued, values first:

IC50 (Endothelin-1 receptor [1]): 2.7 nM
Compound: CCCCN(CCCC)C(=O)CN1C[C@H](c2ccc3c(c2)OCO3)[C@@H](C(=O)O)[C@@H]1CC(C)(C)C=C(C)C

IC50 (Endothelin-1 receptor [1]): 2.5 nM
Compound: CCCCN(CCCC)C(=O)CN1C[C@H](c2ccc3c(c2)OCO3)[C@@H](C(=O)O)[C@@H]1CCCC(C)C

IC50 (Endothelin-1 receptor [1]): 2.7 nM
Compound: CCCCN(CCCC)C(=O)CN1C[C@H](c2ccc3c(c2)OCO3)[C@@H](C(=O)O)[C@@H]1CCc1ccco1

AUC [2]: 9 ng·h/mL
IC50 (Endothelin-1 receptor [1]): 0.42 nM
half-life [3]: 1.4 h
IC50 [4]: 18000 nM
Cmax [5]: 16 ng/mL
IC50 (Endothelin-1 receptor [6]): 0.17 nM
bioavailability [7]: 0.3%
Compound: CCCCN(CCCC)C(=O)CN1C[C@H](c2ccc3c(c2)OCO3)[C@@H](C(=O)O)[C@@H]1CCN1CCCC1=O

IC50 (Endothelin-1 receptor [1]): 2.5 nM
Compound: CCCCN(CCCC)C(=O)CN1C[C@H](c2ccc3c(c2)OCO3)[C@@H](C(=O)O)[C@@H]1CCc1cccn1C

AUC [2]: 7060 ng·h/mL
IC50 (Endothelin-1 receptor [1]): 1.3 nM
half-life [3]: 2.45 h
IC50 [4]: 2800 nM
half-life [8]: 3.85 h
Cmax [5]: 1480 ng/mL
IC50 (Endothelin-1 receptor [6]): 0.29 nM
bioavailability [7]: 76.8%
Compound: CCCCN(CCCC)C(=O)CN1C[C@H](c2ccc3c(c2)OCO3)[C@@H](C(=O)O)[C@@H]1CC(C)(C)CCC

IC50 (Endothelin-1 receptor [1]): 0.51 nM
IC50 [4]: 42000 nM
IC50 (Endothelin-1 receptor [6]): 1.06 nM
Compound: CCCCN(CCCC)C(=O)CN1C[C@H](c2ccc3c(c2)OCO3)[C@@H](C(=O)O)[C@@H]1CCn1cccn1

IC50 (Endothelin-1 receptor [1]): 1.3 nM
Compound: CCCCN(CCCC)C(=O)CN1C[C@H](c2ccc3c(c2)OCO3)[C@@H](C(=O)O)[C@@H]1CCC=C(C)C

IC50 (Endothelin-1 receptor [1]): 1.05 nM
Compound: CCCCN(CCCC)C(=O)CN1C[C@H](c2ccc3c(c2)OCO3)[C@@H](C(=O)O)[C@@H]1CCc1nc(C)c(C)o1

IC50 (Endothelin-1 receptor [1]): 0.86 nM
Compound: CCCCN(CCCC)C(=O)CN1C[C@H](c2ccc3c(c2)OCO3)[C@@H](C(=O)O)[C@@H]1CC/C=C(/C)CC
